Measurements: ChEMBL document CHEMBL1148061, “Antiplatelet aggregation principles of Dendrobium loddigesii” (J Nat Prod, 1994)

Assays:
[1] = Antiplatelet activity against washed rabbit platelet assessed as inhibition of collagen-induced platelet aggregation at 100 ug/ml preincubated for 3 mins by turbidimetric method; assay type: functional, Oryctolagus cuniculus; parameters: scale not given: the % may be the effect or the level left
Method in brief: (§1)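 Washed rabbit platelets from EDTA-anticoagulated platelet-rich plasma, 4.5×10^8/ml in Tyrode solution with 0.35% BSA, stirred at 1200 rpm at 37°. Turbidimetric read-out; % aggregation as means ± S.E. (n=3), Student's t test versus DMSO control.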

[2] = (§2) Antiplatelet activity against washed rabbit platelet assessed as inhibition of arachidonic acid-induced platelet aggregation preincubated for 3 mins by turbidimetric method; assay type: functional, cell-based; details: Oryctolagus cuniculus
Method in brief: (§3)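 Washed rabbit platelets, 4.5×10^8/ml in Tyrode–0.35% BSA, stirred at 1200 rpm at 37°. Compound preincubated 3 min (final DMSO 0.5%) before arachidonic acid 100 μM. Aggregation read turbidimetrically. Percent inhibition across concentrations given as means ± S.E. (n=3); IC50 taken from the concentration–response curve.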

Platelet = assay: as §2; assay type: functional, cell-based; details: Oryctolagus cuniculus; method in brief: as §3
[3] = Antiplatelet activity against washed rabbit platelet assessed as inhibition of platelet activating factor-induced platelet aggregation at 100 ug/ml preincubated for 3 mins by turbidimetric method; assay type: functional, Oryctolagus cuniculus; parameters: scale not given: the % may be the effect or the level left; method in brief: as §1
[4] = Antiplatelet activity against washed rabbit platelet assessed as inhibition of arachidonic acid-induced platelet aggregation at 20 ug/ml preincubated for 3 mins by turbidimetric method; assay type: functional, Oryctolagus cuniculus; parameters: scale not given: the % may be the effect or the level left; method in brief: as §1
[5] = Antiplatelet activity against washed rabbit platelet assessed as inhibition of arachidonic acid-induced platelet aggregation at 100 ug/ml preincubated for 3 mins by turbidimetric method; assay type: functional, Oryctolagus cuniculus; parameters: scale not given: the % may be the effect or the level left; method in brief: as §1
[6] = Antiplatelet activity against washed rabbit platelet assessed as inhibition of arachidonic acid-induced platelet aggregation at 5 ug/ml preincubated for 3 mins by turbidimetric method; values are per cent of control
[7] = Antiplatelet activity against washed rabbit platelet assessed as inhibition of thrombin-induced platelet aggregation at 100 ug/ml preincubated for 3 mins by turbidimetric method; assay type: functional, Oryctolagus cuniculus; parameters: scale not given: the % may be the effect or the level left; method in brief: as §1
[8] = Antiplatelet activity against washed rabbit platelet assessed as inhibition of arachidonic acid-induced platelet aggregation at 10 ug/ml preincubated for 3 mins by turbidimetric method; values are per cent of control
[9] = Antiplatelet activity against washed rabbit platelet assessed as inhibition of collagen-induced platelet aggregation at 2 ug/ml preincubated for 3 mins by turbidimetric method; assay type: functional, Oryctolagus cuniculus; method in brief: as §1
[10] = Antiplatelet activity against washed rabbit platelet assessed as inhibition of platelet activating factor-induced platelet aggregation at 50 ug/ml preincubated for 3 mins by turbidimetric method; assay type: functional, Oryctolagus cuniculus; parameters: scale not given: the % may be the effect or the level left; method in brief: as §1
[11] = Antiplatelet activity against washed rabbit platelet assessed as inhibition of collagen-induced platelet aggregation at 5 ug/ml preincubated for 3 mins by turbidimetric method; assay type: functional, Oryctolagus cuniculus; method in brief: as §1
[12] = Antiplatelet activity against washed rabbit platelet assessed as inhibition of collagen-induced platelet aggregation at 20 ug/ml preincubated for 3 mins by turbidimetric method; assay type: functional, Oryctolagus cuniculus; method in brief: as §1
[13] = Antiplatelet activity against washed rabbit platelet assessed as inhibition of collagen-induced platelet aggregation at 50 ug/ml preincubated for 3 mins by turbidimetric method; assay type: functional, Oryctolagus cuniculus; parameters: scale not given: the % may be the effect or the level left; method in brief: as §1
[14] = Antiplatelet activity against washed rabbit platelet assessed as inhibition of collagen-induced platelet aggregation at 10 ug/ml preincubated for 3 mins by turbidimetric method; assay type: functional, Oryctolagus cuniculus; method in brief: as §1
[15] = Antiplatelet activity against washed rabbit platelet assessed as inhibition of arachidonic acid-induced platelet aggregation at 50 ug/ml preincubated for 3 mins by turbidimetric method; values are per cent of control

Compound	Activity [1]	IC50 [2]	Activity (Platelet)	Activity [3]	Activity [4]	Activity [5]	level, % of control [6]	Activity [7]	level, % of control [8]	aggregation [9]	Activity [10]	aggregation [11]	aggregation [12]	Activity [13]	aggregation [14]	level, % of control [15]
COc1cc(CCc2cc(OC)c(OC(C)=O)c(OC)c2)ccc1OC(C)=O [MOSCATILIN DIACETATE]	12.8%	11.2 µM	Dose-dependent effect	36%	0%	0%	33.9%	93.4%	0%	–	–	–	–	–	–	–
COc1cc(CCc2cc(OC)c(O)c(OC)c2)ccc1O [MOSCATILIN]	0%	61.8 µM	Dose-dependent effect	24.7%	36.4%	0%	78.7%	85.3%	52%	78.5%	72.1%	58.4%	19.6%	0%	42.3%	0%
COc1cc(O)cc2ccc3cccc(O)c3c12 [MOSCATIN]	0%	37.2 µM	Dose-dependent effect	24.7%	0%	0%	87.6%	41%	22.8%	78.5%	72.1%	58.4%	19.6%	0%	42.3%	0%
